# Experimental data reported in ChEMBL document CHEMBL5030505, “Assessment of NR4A Ligands That Directly Bind and Modulate the Orphan Nuclear Receptor Nurr1” (J Med Chem, 2020).
# Target: Nuclear receptor subfamily 4 group A member 2 (Homo sapiens) (UniProt P43354)
# Assay: Modulation of full length human Nurr1 expressed in HEK293T cells co-transfected with RXRalpha and luciferase reporter plasmid harboring NurRE response element assessed as increase in luciferase activity incubated for 18 hrs by luciferase reporter-gene assay
# Format: cell-based
# Details: filed as modulator
# Outline: (§1)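 Full-length Nurr1 plasmid, alone (2 μg) or 1 μg plus full-length RXRα (1 μg), cotransfected with 3xNBRE- or 3xNurRE-luciferase reporter (6 μg) using Lipofectamine 2000, 18 h. Cells replated at 10,000/well for 4 h. Four ligand concentrations, or vehicle (water, ethanol or DMSO), added in quadruplicate for 18 h. Luciferase read. Fold change vs vehicle, mean ± s.e.m., one-way ANOVA vs vehicle.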
# Chain of Nuclear receptor subfamily 4 group A member 2 (Homo sapiens) (P43354 whole entry): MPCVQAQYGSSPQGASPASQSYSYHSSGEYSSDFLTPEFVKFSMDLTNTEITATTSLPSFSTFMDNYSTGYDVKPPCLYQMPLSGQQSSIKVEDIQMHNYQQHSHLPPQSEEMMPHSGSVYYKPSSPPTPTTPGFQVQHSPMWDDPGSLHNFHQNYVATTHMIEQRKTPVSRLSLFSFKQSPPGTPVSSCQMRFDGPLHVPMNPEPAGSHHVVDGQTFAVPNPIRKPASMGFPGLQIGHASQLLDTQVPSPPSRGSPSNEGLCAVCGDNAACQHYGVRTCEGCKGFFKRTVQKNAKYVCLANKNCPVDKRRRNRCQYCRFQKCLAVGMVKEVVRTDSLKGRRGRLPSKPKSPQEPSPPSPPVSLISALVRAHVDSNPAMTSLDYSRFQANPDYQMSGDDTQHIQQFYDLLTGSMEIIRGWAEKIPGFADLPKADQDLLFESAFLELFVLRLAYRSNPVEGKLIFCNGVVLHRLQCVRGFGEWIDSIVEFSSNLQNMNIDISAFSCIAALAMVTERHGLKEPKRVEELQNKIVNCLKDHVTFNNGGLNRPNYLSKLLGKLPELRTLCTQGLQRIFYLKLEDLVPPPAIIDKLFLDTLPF
row,Activity,SMILES
1,Dose-Dependent Effect,CCN(CC)CCCC(C)Nc1ccnc2cc(Cl)ccc12 (centres undefined) [CHLOROQUINE]

# Target: Nuclear receptor subfamily 4 group A member 3 (Homo sapiens) (UniProt Q92570)
# Assay: Modulation of full length human NOR1 expressed in SK-N-BE(2) cells co-transfected with RXRalpha and luciferase reporter plasmid harboring NBRE response element assessed as increase in luciferase activity incubated for 18 by luciferase reporter gene assay
# Format: cell-based
# Details: SKNBE2, filed as modulator, time 18.0 hrs
# Outline: (§2)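 Cells seeded at 1.5 million per 10-cm dish. Next day they were transfected (Lipofectamine 2000) with full-length Nur77 or NOR-1 expression plasmid, either alone (2 μg) or 1 μg plus full-length RXRα (1 μg), and 3xNBRE- or 3xNurRE-luciferase reporter (6 μg), 18 h. Cells replated at 10,000/well, 4 h, then ligand dose response added in quadruplicate for 18 h. Luciferase luminescence read.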
# Chain of Nuclear receptor subfamily 4 group A member 3 (Homo sapiens) (Q92570 whole entry): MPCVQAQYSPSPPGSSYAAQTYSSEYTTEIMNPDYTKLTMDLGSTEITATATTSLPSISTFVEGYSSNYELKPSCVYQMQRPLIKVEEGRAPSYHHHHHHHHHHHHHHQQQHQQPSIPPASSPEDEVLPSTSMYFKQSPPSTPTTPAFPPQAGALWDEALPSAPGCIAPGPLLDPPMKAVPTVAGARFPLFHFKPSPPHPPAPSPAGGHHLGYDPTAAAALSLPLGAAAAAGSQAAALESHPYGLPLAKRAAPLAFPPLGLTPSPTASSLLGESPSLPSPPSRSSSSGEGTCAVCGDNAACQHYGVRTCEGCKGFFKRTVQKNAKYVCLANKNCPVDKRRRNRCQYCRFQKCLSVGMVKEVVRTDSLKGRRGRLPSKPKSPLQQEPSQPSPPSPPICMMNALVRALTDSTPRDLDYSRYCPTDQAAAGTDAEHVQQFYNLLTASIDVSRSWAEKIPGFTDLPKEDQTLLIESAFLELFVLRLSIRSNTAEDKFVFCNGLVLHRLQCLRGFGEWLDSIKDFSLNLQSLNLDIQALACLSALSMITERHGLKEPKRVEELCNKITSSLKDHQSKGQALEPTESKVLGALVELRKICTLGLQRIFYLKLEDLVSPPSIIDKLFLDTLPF
row,Activity,SMILES
1,Dose-Dependent Effect,CCN(CC)CCCC(C)Nc1ccnc2cc(Cl)ccc12 (centres undefined) [CHLOROQUINE]

# Target: Nuclear receptor subfamily 4 group A member 2 (Homo sapiens) (UniProt P43354)
# Assay: Modulation of full length human Nurr1 expressed in HEK293T cells co-transfected with luciferase reporter plasmid harboring NBRE response element assessed as increase in luciferase activity incubated for 18 hrs by luciferase reporter-gene assay
# Format: cell-based
# Details: filed as modulator
# Outline: as §1
row,Activity,SMILES
1,Dose-Dependent Effect,CCN(CC)CCCC(C)Nc1ccnc2cc(Cl)ccc12 (centres undefined) [CHLOROQUINE]

# Target: Nuclear receptor subfamily 4immunitygroup A member 1 (Homo sapiens) (UniProt P22736)
# Assay: Modulation of full length human Nur77 expressed in PC12 cells co-transfected with luciferase reporter plasmid harboring NurRE response element assessed as increase in luciferase activity incubated for 18 by luciferase reporter gene assay
# Format: cell-based
# Details: PC-12, filed as modulator, time 18.0 hrs
# Outline: as §2
# Chain of Nuclear receptor subfamily 4immunitygroup A member 1 (Homo sapiens) (P22736 whole entry): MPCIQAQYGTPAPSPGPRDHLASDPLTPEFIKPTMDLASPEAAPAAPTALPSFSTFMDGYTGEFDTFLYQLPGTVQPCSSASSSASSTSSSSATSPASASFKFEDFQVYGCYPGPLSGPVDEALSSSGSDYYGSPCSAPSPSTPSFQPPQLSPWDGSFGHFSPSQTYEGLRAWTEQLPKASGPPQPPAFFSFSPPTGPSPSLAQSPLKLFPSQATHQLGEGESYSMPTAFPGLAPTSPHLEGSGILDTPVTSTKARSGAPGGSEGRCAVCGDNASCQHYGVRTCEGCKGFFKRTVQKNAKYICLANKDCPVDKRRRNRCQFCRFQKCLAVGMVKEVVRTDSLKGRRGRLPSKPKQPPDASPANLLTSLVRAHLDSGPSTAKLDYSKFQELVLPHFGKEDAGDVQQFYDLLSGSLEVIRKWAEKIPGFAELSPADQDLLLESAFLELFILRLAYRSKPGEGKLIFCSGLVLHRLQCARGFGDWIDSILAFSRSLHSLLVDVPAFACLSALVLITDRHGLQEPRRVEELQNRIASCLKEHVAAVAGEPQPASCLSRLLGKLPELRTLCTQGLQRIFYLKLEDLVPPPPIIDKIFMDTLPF
row,Activity,SMILES
1,Dose-Dependent Effect,CCN(CC)CCCC(C)Nc1ccnc2cc(Cl)ccc12 (centres undefined) [CHLOROQUINE]

# Target: Nuclear receptor subfamily 4 group A member 2 (Homo sapiens) (UniProt P43354)
# Assay: Modulation of full length human Nurr1 expressed in HEK293T cells co-transfected with luciferase reporter plasmid harboring NurRE response element assessed as increase in luciferase activity incubated for 18 hrs by luciferase reporter-gene assay
# Format: cell-based
# Details: filed as modulator
# Outline: as §1
row,Activity,SMILES
1,Dose-Dependent Effect,CCN(CC)CCCC(C)Nc1ccnc2cc(Cl)ccc12 (centres undefined) [CHLOROQUINE]

# Target: Nuclear receptor subfamily 4 group A member 3 (Homo sapiens) (UniProt Q92570)
# Assay: Modulation of full length human NOR1 expressed in HEK293T cells co-transfected with RXRalpha luciferase reporter plasmid harboring NurRE response element assessed as increase in luciferase activity incubated for 18 hrs by luciferase reporter gene assay
# Format: cell-based
# Details: filed as modulator
# Outline: (§3)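 Full-length NOR-1 plasmid was transfected via Lipofectamine 2000, either alone (2 μg) or at 1 μg with full-length RXRα (1 μg). It was paired with a 3xNBRE or 3xNurRE luciferase reporter (6 μg), 8 μg total DNA, for 18 h. Cells were replated at 10,000/well for 4 h, then given a full ligand dose response or vehicle in quadruplicate for 18 h. Luciferase was read; no EC50/IC50 was fitted.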
row,Activity,SMILES
1,Dose-Dependent Effect,CCN(CC)CCCC(C)Nc1ccnc2cc(Cl)ccc12 (centres undefined) [CHLOROQUINE]

# Target: Nuclear receptor subfamily 4 group A member 3 (Homo sapiens) (UniProt Q92570)
# Assay: Modulation of full length human NOR1 expressed in PC12 cells co-transfected with RXRalpha and luciferase reporter plasmid harboring NBRE response element assessed as increase in luciferase activity incubated for 18 by luciferase reporter gene assay
# Format: cell-based
# Details: PC-12, filed as modulator, time 18.0 hrs
# Outline: as §3
row,Activity,SMILES
1,Dose-Dependent Effect,CCN(CC)CCCC(C)Nc1ccnc2cc(Cl)ccc12 (centres undefined) [CHLOROQUINE]

# Target: Nuclear receptor subfamily 4immunitygroup A member 1 (Homo sapiens) (UniProt P22736)
# Assay: Modulation of full length human Nur77 expressed in SK-N-BE(2) cells co-transfected with RXRalpha and luciferase reporter plasmid harboring NBRE response element assessed as increase in luciferase activity incubated for 18 by luciferase reporter gene assay
# Format: cell-based
# Details: SKNBE2, filed as modulator, time 18.0 hrs
# Outline: as §2
row,Activity,SMILES
1,Dose-Dependent Effect,CCN(CC)CCCC(C)Nc1ccnc2cc(Cl)ccc12 (centres undefined) [CHLOROQUINE]

# Target: Nuclear receptor subfamily 4immunitygroup A member 1 (Homo sapiens) (UniProt P22736)
# Assay: Modulation of full length human Nur77 expressed in PC12 cells co-transfected with RXRalpha and luciferase reporter plasmid harboring NurRE response element assessed as increase in luciferase activity incubated for 18 by luciferase reporter gene assay
# Format: cell-based
# Details: PC-12, filed as modulator, time 18.0 hrs
# Outline: as §2
row,Activity,SMILES
1,Dose-Dependent Effect,CCN(CC)CCCC(C)Nc1ccnc2cc(Cl)ccc12 (centres undefined) [CHLOROQUINE]

# Target: Nuclear receptor subfamily 4 group A member 2 (Homo sapiens) (UniProt P43354)
# Assay: Modulation of full length human Nurr1 expressed in SKNBE(2) cells co-transfected with RXRalpha and luciferase reporter plasmid harboring NBRE response element assessed as increase in luciferase activity incubated for 18 hrs by luciferase reporter-gene assay
# Format: cell-based
# Details: SKNBE2, filed as modulator
# Outline: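 SK-N-BE(2)-C cells were kept in 1:1 EMEM/F12 with 10% FBS at 37°C and 5% CO2. They were cotransfected with full-length Nurr1 (1 μg), full-length RXRα (1 μg) and 3xNBRE- or 3xNurRE-luc reporter (6 μg) for 18 h, replated at 10,000 cells/well for 4 h, and then treated with ligand or vehicle in quadruplicate for 18 h. The readout was luciferase luminescence as fold over vehicle, reported as mean ± s.e.m. (n=4) from 2 independent experiments, one-way ANOVA.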
row,Activity,SMILES
1,Dose-Dependent Effect,CCN(CC)CCCC(C)Nc1ccnc2cc(Cl)ccc12 (centres undefined) [CHLOROQUINE]

# Target: Nuclear receptor subfamily 4immunitygroup A member 1 (Homo sapiens) (UniProt P22736)
# Assay: Modulation of full length human Nur77 expressed in HEK293 cells co-transfected with RXRalpha and luciferase reporter plasmid harboring NurRE response element assessed as increase in luciferase activity incubated for 18 hrs by luciferase reporter gene assay
# Format: cell-based
# Details: filed as modulator
# Outline: as §2
row,Activity,SMILES
1,Dose-Dependent Effect,CCN(CC)CCCC(C)Nc1ccnc2cc(Cl)ccc12 (centres undefined) [CHLOROQUINE]

# Target: Nuclear receptor subfamily 4 group A member 3 (Homo sapiens) (UniProt Q92570)
# Assay: Modulation of full length human NOR1 expressed in SK-N-BE(2) cells co-transfected with RXRalpha and luciferase reporter plasmid harboring NurRE response element assessed as increase in luciferase activity incubated for 18 by luciferase reporter gene assay
# Format: cell-based
# Details: SKNBE2, filed as modulator, time 18.0 hrs
# Outline: as §2
row,Activity,SMILES
1,Dose-Dependent Effect,CCN(CC)CCCC(C)Nc1ccnc2cc(Cl)ccc12 (centres undefined) [CHLOROQUINE]

# Target: Nuclear receptor subfamily 4immunitygroup A member 1 (Homo sapiens) (UniProt P22736)
# Assay: Modulation of full length human Nur77 expressed in SK-N-BE(2) cells co-transfected with luciferase reporter plasmid harboring NurRE response element assessed as increase in luciferase activity incubated for 18 by luciferase reporter gene assay
# Format: cell-based
# Details: SKNBE2, filed as modulator, time 18.0 hrs
# Outline: as §2
row,Activity,SMILES
1,Dose-Dependent Effect,CCN(CC)CCCC(C)Nc1ccnc2cc(Cl)ccc12 (centres undefined) [CHLOROQUINE]

# Target: Nuclear receptor subfamily 4immunitygroup A member 1 (Homo sapiens) (UniProt P22736)
# Assay: Modulation of full length human Nur77 expressed in HEK293 cells co-transfected with luciferase reporter plasmid harboring NurRE response element assessed as increase in luciferase activity incubated for 18 hrs by luciferase reporter gene assay
# Format: cell-based
# Details: filed as modulator
# Outline: as §2
row,Activity,SMILES
1,Dose-Dependent Effect,CCN(CC)CCCC(C)Nc1ccnc2cc(Cl)ccc12 (centres undefined) [CHLOROQUINE]

# Target: Nuclear receptor subfamily 4 group A member 2 (Homo sapiens) (UniProt P43354)
# Assay: Modulation of full length human Nurr1 expressed in SKNBE(2) cells co-transfected with luciferase reporter plasmid harboring NBRE response element assessed as increase in luciferase activity incubated for 18 hrs by luciferase reporter-gene assay
# Format: cell-based
# Details: SKNBE2, filed as modulator
# Outline: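 Transfection of SK-N-BE(2)-C cells (1:1 EMEM/F12, 10% FBS, 37°C, 5% CO2) used full-length Nurr1 alone (2 μg, no RXRα) with 3xNBRE- or 3xNurRE-luciferase reporter (6 μg) for 18 h. Cells were replated at 10,000/well for 4 h, then exposed to ligand or vehicle in quadruplicate for 18 h. Luminescence was expressed as fold over vehicle, as mean ± s.e.m. (n=4) from 2 independent experiments, one-way ANOVA against vehicle.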
row,Activity,SMILES
1,Dose-Dependent Effect,CCN(CC)CCCC(C)Nc1ccnc2cc(Cl)ccc12 (centres undefined) [CHLOROQUINE]

# Target: Nuclear receptor subfamily 4immunitygroup A member 1 (Homo sapiens) (UniProt P22736)
# Assay: Modulation of full length human Nur77 expressed in SK-N-BE(2) cells co-transfected with RXRalpha and luciferase reporter plasmid harboring NurRE response element assessed as increase in luciferase activity incubated for 18 by luciferase reporter gene assay
# Format: cell-based
# Details: SKNBE2, filed as modulator, time 18.0 hrs
# Outline: as §2
row,Activity,SMILES
1,Dose-Dependent Effect,CCN(CC)CCCC(C)Nc1ccnc2cc(Cl)ccc12 (centres undefined) [CHLOROQUINE]

# Target: Nuclear receptor subfamily 4immunitygroup A member 1 (Homo sapiens) (UniProt P22736)
# Assay: Modulation of full length human Nur77 expressed in PC12 cells co-transfected with RXRalpha and luciferase reporter plasmid harboring NBRE response element assessed as increase in luciferase activity incubated for 18 by luciferase reporter gene assay
# Format: cell-based
# Details: PC-12, filed as modulator, time 18.0 hrs
# Outline: as §2
row,Activity,SMILES
1,Dose-Dependent Effect,CCN(CC)CCCC(C)Nc1ccnc2cc(Cl)ccc12 (centres undefined) [CHLOROQUINE]

# Target: Nuclear receptor subfamily 4 group A member 3 (Homo sapiens) (UniProt Q92570)
# Assay: Modulation of full length human NOR1 expressed in PC12 cells co-transfected with luciferase reporter plasmid harboring NBRE response element assessed as increase in luciferase activity incubated for 18 by luciferase reporter gene assay
# Format: cell-based
# Details: PC-12, filed as modulator, time 18.0 hrs
# Outline: as §3
row,Activity,SMILES
1,Dose-Dependent Effect,CCN(CC)CCCC(C)Nc1ccnc2cc(Cl)ccc12 (centres undefined) [CHLOROQUINE]

# Target: Nuclear receptor subfamily 4 group A member 3 (Homo sapiens) (UniProt Q92570)
# Assay: Modulation of full length human NOR1 expressed in PC12 cells co-transfected with RXRalpha and luciferase reporter plasmid harboring NurRE response element assessed as increase in luciferase activity incubated for 18 by luciferase reporter gene assay
# Format: cell-based
# Details: PC-12, filed as modulator, time 18.0 hrs
# Outline: as §3
row,Activity,SMILES
1,Dose-Dependent Effect,CCN(CC)CCCC(C)Nc1ccnc2cc(Cl)ccc12 (centres undefined) [CHLOROQUINE]
